Measurements from ChEMBL document CHEMBL2424574, “Structure-activity relationships and pharmacophore model of a noncompetitive pyrazoline containing class of GluN2C/GluN2D selective antagonists” (J Med Chem, 2013).
Calls of active or inactive are those of the source. The rule behind the calls is not given here.

Columns and labels:
[1] = system: Liver microsomes; test: Half life in human liver microsomes at 1 uM; type: ADME, Microsome
How it was run: (§1)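 Human liver microsomes 0.5 mg/mL in 100 mM potassium phosphate pH 7.4 with 5 mM MgCl2 and 1 μM test compound. Preincubated 3 min at 37 °C, then started with 1 mM NADPH, with a testosterone control in parallel. Sampled at 0, 10, 20, 30 and 60 min and quenched in cold acetonitrile/water with formic acid and internal standard. Percent remaining by LC-MS/MS (MRM) versus time 0. t1/2 = 0.693/k from the ln-remaining slope; CLint = k/protein concentration.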

[2] = system: Liver microsomes; test: Intrinsic clearance in human liver microsomes measured per mg of protein at 1 uM by LC-MS/MS analysis; type: ADME, Microsome; how it was run: as §1
[3] = system: Liver microsomes; test: Metabolic stability in human liver microsomes assessed as compound remaining at 1 uM after 60 mins by LC-MS/MS analysis; type: ADME, Microsome; settings: 1 h; how it was run: as §1
[4] = system: Liver microsomes; test: Metabolic stability in human liver microsomes assessed as compound remaining at 1 uM after 30 mins by LC-MS/MS analysis; type: ADME, Microsome; settings: 0.5 h; how it was run: as §1
[5] = system: Liver microsomes; test: Metabolic stability in human liver microsomes assessed as compound remaining at 1 uM after 20 mins by LC-MS/MS analysis; type: ADME, Microsome; how it was run: as §1
[6] = system: MDCK; test: Permeability across basolateral to apical side in dog MDCK cells expressing MDR1 assessed as compound recovery at 5 uM after 120 mins by LC-MS/MS analysis; type: ADME, cell-based, Canis lupus familiaris; settings: 2 h
How it was run: (§2)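 MDR1-MDCK monolayers grown to confluence on collagen-coated polycarbonate membranes. Assay buffer was HBSS with 10 mM HEPES and 15 mM glucose, pH 7.4, and the receiver side also held 1% BSA. Monolayers were dosed apically (A-to-B) or basolaterally (B-to-A) at 5 μM, 37 °C, 5% CO2. Donor and receiver were sampled at 120 min, in duplicate, by LC-MS/MS (ESI). Papp and percent recovery were calculated from receiver/donor concentrations.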

[7] = system: MDCK; test: Apparent permeability across basolateral to apical side in dog MDCK cells expressing MDR1 at 5 uM after 120 mins by LC-MS/MS analysis; type: ADME, cell-based, Canis lupus familiaris; settings: 2 h; how it was run: as §2
[8] = Aqueous solubility in DMSO buffer by nephelometric analysis; type: physicochemical; settings: oocyte recording buffer; in the assay text read “oocyte recording buffer” for “DMSO buffer”
How it was run: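 Solubility measured by nephelometry in oocyte recording buffer: 90 mM NaCl, 1 KCl, 0.5 BaCl2, 0.005 EDTA, 10 HEPES, pH 7.4.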

[9] = system: Plasma; test: Metabolic stability in human plasma after 2 hrs; type: ADME, cell-free
How it was run: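 Stability followed in human, rat or mouse plasma over a 2-hour time course.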

[10] = species on record: Rattus norvegicus; test: Selectivity ratio of IC50 for recombinant rat GluN2B receptor to IC50 for recombinant rat GluN2D receptor
How it was run: (§3)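 Rat GluN1 co-expressed with GluN2A, GluN2B or GluN2D in Xenopus oocytes. Two-electrode voltage clamp at −40 mV in 90 NaCl, 1 KCl, 0.5 BaCl2, 0.005 EDTA, 10 HEPES (mM), pH 7.4, 23 °C; final DMSO 0.1–0.05%. IC50s came from Hill fits to averaged composite concentration-response curves (5–24 oocytes, 2–4 frogs). Ratio is GluN2A or GluN2B IC50 over GluN2D IC50.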

[11] = target: Glutamate receptor ionotropic, NMDA 2B (Rattus norvegicus, UniProt P35439+Q00960); test: Negative allosteric modulation of recombinant rat GluN2B receptor expressed in Xenopus laevis oocytes by two-electrode voltage clamp method; type: cell-based, Oocyte
How it was run: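 Two-electrode voltage clamp of Xenopus oocytes expressing rat GluN1 with GluN2A, 2B, 2C or 2D. Holding potential −40 mV in recording solution (mM: 90 NaCl, 1 KCl, 0.5 BaCl2, 0.005 EDTA, 10 HEPES, pH 7.4, 23 °C). Compounds diluted from 20 mM DMSO stocks to 0.05–0.1% final DMSO. IC50 from a Hill fit to the averaged composite concentration–response curve, 5–24 oocytes from 2–4 frogs.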

[12] = species on record: Rattus norvegicus; test: Selectivity ratio of IC50 for recombinant rat GluN2A receptor to IC50 for recombinant rat GluN2D receptor; how it was run: as §3
[13] = target: P2X purinoceptor 2 (Rattus norvegicus) (UniProt P49653); test: Inhibition of rat purinergic receptor P2X subunit-2 expressed in Xenopus laevis oocytes assessed as inhibition of ATP-induced current at 3 uM by two-electrode voltage clamp method; values are per cent of control; settings: Oocyte
[14] = target: Glutamate receptor ionotropic, kainate 2 (Homo sapiens) (UniProt Q13002); test: Inhibition of GluK2 receptor (unknown origin) expressed in Xenopus laevis oocytes assessed as inhibition of glutamate-induced current at 3 uM by two-electrode voltage clamp method; values are per cent of control; settings: Oocyte
[15] = target: Glutamate receptor ionotropic, kainate 1 (Homo sapiens) (UniProt P39086); test: Inhibition of GluK1 receptor (unknown origin) expressed in Xenopus laevis oocytes assessed as inhibition of glutamate-induced current at 3 uM by two-electrode voltage clamp method; values are per cent of control; settings: Oocyte
[16] = target: Glutamate receptor 3 (Homo sapiens) (UniProt P42263); test: Inhibition of GluA3 receptor (unknown origin) expressed in Xenopus laevis oocytes assessed as inhibition of glutamate-induced current at 3 uM by two-electrode voltage clamp method; values are per cent of control; settings: Oocyte
[17] = target: Gamma-aminobutyric acid receptor subunit rho-1 (Homo sapiens) (UniProt P24046); test: Inhibition of human GABA C receptor subunit rho-1 receptor expressed in Xenopus laevis oocytes assessed as inhibition of GABA-induced current at 3 uM by two-electrode voltage clamp method; values are per cent of control; settings: Oocyte
[18] = target: Ionotropic glutamate receptor NMDA 1/2C (Homo sapiens) (UniProt Q05586+Q14957); test: Inhibition of GluN1/GluN2C receptor (unknown origin) expressed in Xenopus laevis oocytes assessed as inhibition of glutamate/glycine-induced current at 3 uM by two-electrode voltage clamp method; values are per cent of control; settings: Oocyte
[19] = target: Neuronal acetylcholine receptor subunit alpha-7 (Homo sapiens) (UniProt P36544); test: Inhibition of human nicotinic acetylcholine receptor subunit alpha-7 expressed in Xenopus laevis oocytes assessed as inhibition of acetylcholine-induced current at 3 uM by two-electrode voltage clamp method; values are per cent of control; settings: Oocyte
[20] = target: 5-hydroxytryptamine receptor 1E (Homo sapiens, UniProt P28566); test: Inhibition of 5HT1E receptor (unknown origin)
How it was run: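 Radioligand panel screening was run through the NIMH Psychoactive Drug Screening Program with compounds at 5 µM.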

[21] = species on record: Homo sapiens; test: Inhibition of GluN2D receptor L705F mutant (unknown origin)
[22] = species on record: Homo sapiens; test: Inhibition of GluN2D receptor Q801Y mutant (unknown origin)
[23] = target: T1, Ionotropic glutamate receptor NMDA 1/2D (Homo sapiens) (UniProt Q05586+O15399); settings: Oocyte, 1 uM
[24] = target: T1, Ionotropic glutamate receptor NMDA 1/2D (Homo sapiens); settings: Oocyte, 1 uM; remark: listed apart in the source

Chain of Glutamate receptor ionotropic, NMDA 2B (Q00960 whole entry, one chain of several): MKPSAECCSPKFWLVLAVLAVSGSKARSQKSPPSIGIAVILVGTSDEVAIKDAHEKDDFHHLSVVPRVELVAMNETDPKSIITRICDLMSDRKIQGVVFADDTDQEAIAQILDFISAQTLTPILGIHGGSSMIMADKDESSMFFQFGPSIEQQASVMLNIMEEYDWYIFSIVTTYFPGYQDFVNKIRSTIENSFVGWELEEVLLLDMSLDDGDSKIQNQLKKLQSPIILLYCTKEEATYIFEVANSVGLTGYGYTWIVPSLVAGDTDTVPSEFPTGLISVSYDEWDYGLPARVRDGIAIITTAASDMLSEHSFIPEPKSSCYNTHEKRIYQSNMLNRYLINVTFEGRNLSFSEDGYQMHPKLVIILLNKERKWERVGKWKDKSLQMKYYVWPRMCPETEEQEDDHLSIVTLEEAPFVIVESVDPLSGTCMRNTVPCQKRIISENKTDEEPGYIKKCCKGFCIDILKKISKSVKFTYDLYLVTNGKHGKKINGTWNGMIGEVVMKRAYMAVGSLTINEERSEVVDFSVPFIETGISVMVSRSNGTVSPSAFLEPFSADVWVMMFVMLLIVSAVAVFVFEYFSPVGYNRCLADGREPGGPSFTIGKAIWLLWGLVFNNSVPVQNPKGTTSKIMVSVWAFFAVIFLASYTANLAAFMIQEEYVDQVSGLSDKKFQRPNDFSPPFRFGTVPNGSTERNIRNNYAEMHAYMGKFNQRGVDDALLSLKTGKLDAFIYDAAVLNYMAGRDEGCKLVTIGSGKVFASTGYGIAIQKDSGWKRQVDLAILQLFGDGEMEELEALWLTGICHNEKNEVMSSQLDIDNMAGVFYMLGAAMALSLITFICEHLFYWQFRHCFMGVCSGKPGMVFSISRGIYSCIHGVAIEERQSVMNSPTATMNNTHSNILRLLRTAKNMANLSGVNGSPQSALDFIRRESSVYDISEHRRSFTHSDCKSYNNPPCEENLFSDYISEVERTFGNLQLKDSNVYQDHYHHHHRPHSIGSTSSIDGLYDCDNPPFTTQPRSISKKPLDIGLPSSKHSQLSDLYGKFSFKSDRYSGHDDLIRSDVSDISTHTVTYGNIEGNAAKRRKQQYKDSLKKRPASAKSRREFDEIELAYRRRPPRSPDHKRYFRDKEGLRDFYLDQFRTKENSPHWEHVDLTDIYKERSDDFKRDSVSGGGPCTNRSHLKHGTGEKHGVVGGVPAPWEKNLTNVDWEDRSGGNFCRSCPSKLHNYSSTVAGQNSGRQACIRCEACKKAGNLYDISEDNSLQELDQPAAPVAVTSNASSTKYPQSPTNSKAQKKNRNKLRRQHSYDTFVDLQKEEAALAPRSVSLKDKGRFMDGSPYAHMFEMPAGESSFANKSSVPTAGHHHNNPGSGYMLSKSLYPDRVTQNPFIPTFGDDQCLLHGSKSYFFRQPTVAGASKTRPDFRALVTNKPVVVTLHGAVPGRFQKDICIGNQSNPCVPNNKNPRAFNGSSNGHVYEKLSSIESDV
Chain of Gamma-aminobutyric acid receptor subunit rho-1 (Homo sapiens) (P24046 whole entry): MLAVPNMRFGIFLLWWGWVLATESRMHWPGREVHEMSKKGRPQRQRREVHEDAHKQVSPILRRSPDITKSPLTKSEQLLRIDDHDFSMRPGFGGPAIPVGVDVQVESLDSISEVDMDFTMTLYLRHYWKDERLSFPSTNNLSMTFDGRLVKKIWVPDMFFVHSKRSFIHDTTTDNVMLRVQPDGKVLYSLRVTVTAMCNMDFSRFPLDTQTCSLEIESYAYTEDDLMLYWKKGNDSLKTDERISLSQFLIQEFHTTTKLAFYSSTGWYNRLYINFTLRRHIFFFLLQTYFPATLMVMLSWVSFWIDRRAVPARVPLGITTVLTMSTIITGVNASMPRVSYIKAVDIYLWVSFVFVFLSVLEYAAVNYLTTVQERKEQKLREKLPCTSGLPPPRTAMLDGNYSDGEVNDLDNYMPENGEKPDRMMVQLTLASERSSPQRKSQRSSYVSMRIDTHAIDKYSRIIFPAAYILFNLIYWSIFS
Chain of P2X purinoceptor 2 (Rattus norvegicus) (P49653 whole entry): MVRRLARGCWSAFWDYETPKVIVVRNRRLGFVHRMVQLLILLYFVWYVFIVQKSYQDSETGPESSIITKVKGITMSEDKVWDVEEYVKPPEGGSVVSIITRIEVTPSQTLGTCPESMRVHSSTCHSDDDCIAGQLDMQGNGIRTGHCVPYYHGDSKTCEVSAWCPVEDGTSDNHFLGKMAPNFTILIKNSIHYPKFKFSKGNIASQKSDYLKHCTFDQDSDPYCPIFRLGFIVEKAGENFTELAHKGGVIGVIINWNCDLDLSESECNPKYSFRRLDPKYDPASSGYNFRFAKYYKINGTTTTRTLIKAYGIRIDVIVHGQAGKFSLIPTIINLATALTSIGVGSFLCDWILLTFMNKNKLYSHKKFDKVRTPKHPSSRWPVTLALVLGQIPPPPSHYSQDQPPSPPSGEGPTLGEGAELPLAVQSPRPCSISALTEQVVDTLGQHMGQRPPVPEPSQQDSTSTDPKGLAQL
Chain of Neuronal acetylcholine receptor subunit alpha-7 (Homo sapiens) (P36544 whole entry): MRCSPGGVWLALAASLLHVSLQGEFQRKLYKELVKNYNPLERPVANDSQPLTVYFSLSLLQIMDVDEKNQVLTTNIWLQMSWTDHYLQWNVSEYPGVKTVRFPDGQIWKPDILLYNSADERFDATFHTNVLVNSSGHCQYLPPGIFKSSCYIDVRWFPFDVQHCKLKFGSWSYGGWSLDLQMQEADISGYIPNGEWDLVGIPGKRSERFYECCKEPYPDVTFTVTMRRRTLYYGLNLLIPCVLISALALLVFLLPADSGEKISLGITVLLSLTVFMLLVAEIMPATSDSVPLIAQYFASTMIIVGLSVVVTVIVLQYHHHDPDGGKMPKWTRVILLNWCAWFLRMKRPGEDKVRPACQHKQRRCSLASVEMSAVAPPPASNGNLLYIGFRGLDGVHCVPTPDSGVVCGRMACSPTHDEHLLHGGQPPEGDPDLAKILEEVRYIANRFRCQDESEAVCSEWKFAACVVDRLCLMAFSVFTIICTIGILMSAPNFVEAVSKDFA
Chain of Glutamate receptor 3 (Homo sapiens) (P42263 whole entry): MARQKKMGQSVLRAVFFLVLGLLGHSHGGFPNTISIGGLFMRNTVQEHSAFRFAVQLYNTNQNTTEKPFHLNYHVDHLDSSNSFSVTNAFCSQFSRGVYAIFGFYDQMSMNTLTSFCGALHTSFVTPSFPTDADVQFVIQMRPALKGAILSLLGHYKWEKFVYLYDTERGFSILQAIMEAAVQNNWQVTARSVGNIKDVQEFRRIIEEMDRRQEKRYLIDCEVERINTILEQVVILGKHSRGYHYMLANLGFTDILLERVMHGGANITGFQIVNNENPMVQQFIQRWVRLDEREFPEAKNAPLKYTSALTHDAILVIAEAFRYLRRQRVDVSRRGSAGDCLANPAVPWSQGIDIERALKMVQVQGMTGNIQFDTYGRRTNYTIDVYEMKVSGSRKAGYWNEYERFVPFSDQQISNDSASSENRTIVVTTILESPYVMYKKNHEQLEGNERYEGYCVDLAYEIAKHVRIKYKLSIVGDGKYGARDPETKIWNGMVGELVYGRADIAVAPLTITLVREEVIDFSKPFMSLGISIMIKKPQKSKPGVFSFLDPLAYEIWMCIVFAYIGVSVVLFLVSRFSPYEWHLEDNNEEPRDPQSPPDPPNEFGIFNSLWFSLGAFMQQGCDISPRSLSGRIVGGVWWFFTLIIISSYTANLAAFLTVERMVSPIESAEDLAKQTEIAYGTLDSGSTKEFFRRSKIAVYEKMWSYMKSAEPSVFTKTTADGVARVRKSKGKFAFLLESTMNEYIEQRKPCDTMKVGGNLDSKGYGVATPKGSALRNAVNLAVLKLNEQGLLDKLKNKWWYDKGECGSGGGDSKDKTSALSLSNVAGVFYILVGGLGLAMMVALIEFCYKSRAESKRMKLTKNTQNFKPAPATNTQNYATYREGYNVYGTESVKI
Chain of Glutamate receptor ionotropic, kainate 1 (Homo sapiens) (P39086 whole entry): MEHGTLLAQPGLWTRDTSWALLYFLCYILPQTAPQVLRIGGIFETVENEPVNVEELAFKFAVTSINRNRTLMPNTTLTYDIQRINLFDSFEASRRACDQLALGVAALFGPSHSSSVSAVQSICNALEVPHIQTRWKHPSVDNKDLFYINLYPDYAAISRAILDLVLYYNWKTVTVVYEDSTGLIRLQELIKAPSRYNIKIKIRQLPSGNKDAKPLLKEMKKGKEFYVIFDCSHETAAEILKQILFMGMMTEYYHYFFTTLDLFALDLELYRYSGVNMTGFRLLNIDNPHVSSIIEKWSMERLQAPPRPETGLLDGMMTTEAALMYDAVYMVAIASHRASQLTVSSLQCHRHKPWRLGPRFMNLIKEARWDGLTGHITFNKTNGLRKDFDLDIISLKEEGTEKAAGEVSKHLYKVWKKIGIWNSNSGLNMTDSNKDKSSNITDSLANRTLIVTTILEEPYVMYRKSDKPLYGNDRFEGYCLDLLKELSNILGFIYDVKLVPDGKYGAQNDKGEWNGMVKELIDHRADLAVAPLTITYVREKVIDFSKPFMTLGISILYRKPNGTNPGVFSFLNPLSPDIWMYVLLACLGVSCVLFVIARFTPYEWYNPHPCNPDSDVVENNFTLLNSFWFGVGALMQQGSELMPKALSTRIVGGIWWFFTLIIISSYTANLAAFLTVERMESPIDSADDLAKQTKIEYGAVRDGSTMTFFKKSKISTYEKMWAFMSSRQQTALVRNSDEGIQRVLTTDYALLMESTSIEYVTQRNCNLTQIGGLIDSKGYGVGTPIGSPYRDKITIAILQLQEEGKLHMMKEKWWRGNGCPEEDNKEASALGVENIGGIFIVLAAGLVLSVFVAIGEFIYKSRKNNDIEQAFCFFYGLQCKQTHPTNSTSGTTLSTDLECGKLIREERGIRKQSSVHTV

Row | Structure (SMILES) | Stability [9] | Ratio IC50 [10] | IC50 [11] [µM] | Ratio IC50 [12] | residual activity [13] [%] | residual activity [14] [%] | residual activity [15] [%] | residual activity [16] [%] | residual activity [17] [%] | residual activity [18] [%] | residual activity [19] [%] | further results
1 | O=C(O)CCC(=O)N1N=C(c2c(-c3ccc(Cl)cc3)c3ccccc3[nH]c2=O)CC1c1ccc(Cl)cc1 (racemic) | Stable | 50 | 22 | 48 | 97 | 97 | 97 | 99 | 99 | 21 | 82 | t1/2 [1]: > 1 h; CLint [2]: < 20 µL/min/mg; Stability [3]: 86%; Stability [4]: 115%; Stability [5]: 100%; Drug recovery [6]: 76%; Papp [7]: 25.6 ×10⁻⁶ cm/s; solubility kinetic [8]: > 80 µM
2 | O=C(O)/C=C/C(=O)N1N=C(c2c(-c3ccc(Br)cc3)c3ccccc3[nH]c2=O)CC1c1ccc(Cl)cc1 (racemic) | Stable | 63 | 12 | 23 | 96 | 97 | 100 | 100 | 97 | 26 | 64 | Ki [20]: > 10 µM; inhibition [21]: inactive; inhibition [22]: inactive; residual activity [23]: 4.8%; residual activity [24]: 4.9%
